This is an account of results in ChEMBL document CHEMBL5532650, “Discovery of an orally active nitrothiophene-based antitrypanosomal agent” (Eur J Med Chem, 2024).

Activity calls are given as the source filed them. The rule behind the calls is not given here.

In data set [1] the test system is Trypanosoma brucei rhodesiense. Nature of the data set: Inhibition of Trypanosoma brucei rhodesiense MVAT4 strain Cathepsin-L expressed in Pichia pastoris at 10 uM relative to control. In short, it runs like this:
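Trypanosomal cathepsin L, expressed in Pichia pastoris and purified, was tested at 10 μM after 1 hour. The read-out was percentage inhibition, with E-64 as positive control.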

Data set [2] concerns HepG2. Description: (§1) Cytotoxicity against human HepG2 cells assessed as cell growth measured after 72 hrs mby MTT assay. Format: toxicity, cell-based. The following applies: hepg2, 72 h. In short, it runs like this: (§2)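 HepG2 in DMEM:F12 with 10% FBS were seeded at 5 x 10^5 cells/mL and allowed 18-24 h. Compounds in DMSO over 0.01–300 μM for 72 h. MTT was then added for 30 min, formazan dissolved in DMSO and absorbance read at 550 nm. Triplicates; SDS (10%) and podophyllotoxin were the controls. CC50 = half-maximal cellular viability.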

In data set [3] the test system is Trypanosoma brucei brucei. Nature of the data set: Antitrypanosomal activity against bloodstream forms of Trypanosoma brucei brucei strain 427 assessed as growth inhibition measured after 48 hrs by Alamar blue assay. In kind it is functional, organism-based. The following applies: Trypanosoma brucei, 427, 48 h. In short, it runs like this: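 Bloodstream T. b. brucei 427 at 5 x 10^3 cells/well in supplemented HMI-9 with 10% FBS. Compounds in DMSO over 0.01–50 μM, triplicates. After 48 h exposure, Alamar blue was added for 4 h at 37°C. Fluorescence read at ex/em 530/590 nm; suramin was the positive control. EC50 = half-maximal trypanosomal viability.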

A short description of data set [4]: Selectivity index, ratio of CC50 for cytotoxicity against human HepG2 cells to EC50 for Antitrypanosomal activity against bloodstream forms of Trypanosoma brucei brucei strain 427. Format: toxicity, cell-based. The settings on record: read-out: Selectivity Index.
In data set [5] the test system is Trypanosoma brucei gambiense. Nature of the data set: Antitrypanosomal activity against bloodstream forms of Trypanosoma brucei gambiense 130R assessed as growth inhibition incubated for 68 hrs followed by treated with resazurin 4 to 6 hrs by resazurin based fluorescence assay. In kind it is functional, organism-based. In short, it runs like this: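 Bloodstream 130R at 4x10^4 parasites/well in HMI-9 with 15% heat-inactivated fetal calf and 5% human serum. Eleven 3-fold dilutions spanned 100 to 0.002 μM. Plates ran 68 h at 37 °C in 5% CO2, then resazurin for 4–6 h. Fluorescence read at ex/em 536/588 nm; melarsoprol was the control.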
Background: The colour change of resazurin is a common sign of viable cells or microbes.

Data set [6] relates to Trypanosoma brucei rhodesiense. Nature of the data set: Antitrypanosomal activity against bloodstream forms of Trypanosoma brucei rhodesiense STIB 900 assessed as growth inhibition incubated for 70 hrs followed by treated with resazurin 2 to 4 hrs by resazurin based fluorescence assay. Format: functional, organism-based. In short, it runs like this:
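Bloodstream STIB 900 at 2x10^4 parasites/well in HMI-9 with 15% heat-inactivated horse serum. Eleven 3-fold dilutions spanned 100 to 0.002 μM. Plates ran 70 h at 37 °C in 5% CO2, then resazurin for 2–4 h. Fluorescence read at ex/em 536/588 nm; melarsoprol was the control.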

The nature of data set [7]: Selectivity index, ratio of CC50 for cytotoxicity against human HepG2 cells to EC50 for Antitrypanosomal activity against bloodstream forms of Trypanosoma brucei rhodesiense STIB 900. Format: toxicity, cell-based.
The nature of data set [8]: Selectivity index, ratio of CC50 for cytotoxicity against human HepG2 cells to EC50 for Antitrypanosomal activity against bloodstream forms of Trypanosoma brucei gambiense 130R. Format: toxicity, cell-based.
A short description of data set [9]: Metabolic stability in mouse liver microsomes assessed as half life at 0.1 uM measured for every 15 mins by HPLC-MS/MS analysis. In kind it is ADME, Microsome. The settings on record: 0.25 h. A general note: Liver microsomes are vesicles of endoplasmic reticulum, rich in cytochrome P450 enzymes.
A short description of data set [10]: Metabolic stability in mouse liver S9 fraction assessed as half life at 0.1 uM measured for every 15 mins by HPLC-MS/MS analysis. The settings on record: s9, 0.25 h. Format: ADME, subcellular.
The nature of data set [11]: as §1. Format: toxicity, cell-based. The following applies: HepG2 cells. In short, it runs like this: as §2

As for `Cc1ncc([N+](=O)[O-])n1CC(=O)N[C@H](/C=C/S(=O)(=O)c1ccccc1)CCc1ccccc1`, in [1], the inhibition (commonly the share of the control response that was lost under treatment) is 44.1%. In data set [2], the CC50 (commonly the concentration giving 50% cytotoxicity) is > 300000 nM. Moreover, the EC50 – broadly, the midpoint of the concentration-response curve – in data set [3] was > 50000 nM.

As for `O=C(NCCCS(=O)(=O)c1ccccc1)c1ccc([N+](=O)[O-])o1`, in data set [1], the inhibition was 15%. In addition, the CC50 in [2] is 44600 nM. Moreover, the selectivity ratio in data set [4] was determined as 45. The EC50 in data set [3] was determined as 990 nM.

In the case of `Nc1nc(N)nc(Nc2ccc([As]3SCC(CO)S3)cc2)n1` (configuration not stated) [MELARSOPROL], the EC50 in data set [5] and in data set [6] was 10 nM in each case.

`CS(=O)(=O)CCCNC(=O)c1ccc([N+](=O)[O-])s1` returned an inhibition in [1] of 11.1%. In data set [2], the CC50 was found to be 98600 nM. For the same compound, in data set [4], the selectivity ratio was determined as 76.4. Moreover, in data set [3], the half-maximal effective concentration (EC50) is 1290 nM.

On to `O=C(N[C@H](/C=C/S(=O)(=O)c1ccccc1)CCc1ccccc1)c1cc(Cl)c([N+](=O)[O-])[nH]1`, for which the inhibition in data set [1] is 26.7%. For the same compound, the CC50 in data set [2] is > 160000 nM. Moreover, the EC50 in data set [3] amounted to 31200 nM.

For the compound `O=C(NC/C=C/S(=O)(=O)c1ccccc1)c1ccco1`, the inhibition in data set [1] came to 30.6%. For the same compound, the CC50 in [2] worked out at 66300 nM. Moreover, in data set [4], the selectivity ratio turned out to be 34. The EC50 in data set [3] amounted to 1950 nM.

With `CNC(=O)CCCNC(=O)c1ccc([N+](=O)[O-])s1`, the selectivity ratio in [7] was determined as 35.5; in data set [4], 16.9; in data set [8] it was 37. For the same compound, in [1], the inhibition entry is “inactive”. Besides, the half-maximal cytotoxic concentration (CC50) in data set [2] stood at 69500 nM. For the same compound, the EC50 in [5] stood at 1880 nM; in [6], 1960 nM; in data set [3], 4120 nM.

As to `CNC(=O)/C=C/[C@H](CCc1ccccc1)NC(=O)c1ccc([N+](=O)[O-])o1`, the selectivity ratio amounted to 298 in data set [7], 139 in data set [4] and 694 in data set [8]. The compound also gave an inhibition in [1] of 54.8%. The t1/2 in data set [9] was > 1 h; in data set [10] it was 0.3415 h. Moreover, the CC50 in data set [2] amounted to 41700 nM. The EC50 is 60 nM in data set [5], 140 nM in data set [6] and 300 nM in [3].

`CS(=O)(=O)/C=C/CNC(=O)c1cccs1`: the inhibition in data set [1] is 23.6%. Moreover, in [2], the CC50 is > 300000 nM. For the same compound, the EC50 in data set [3] was > 30000 nM.

As for `CNC(=O)CCCNC(=O)c1cccs1`, the inhibition result in [1] is “inactive”. In data set [2], the CC50 is > 300000 nM. Besides, the EC50 in data set [3] is > 30000 nM.

As to `CS(=O)(=O)/C=C/CNC(=O)c1ccc([N+](=O)[O-])s1`, the selectivity ratio in [7] was found to be 822; in data set [4], 154; in data set [8] it was 395. In [1], this compound showed an inhibition of 23.2%. Besides, the t1/2 in data set [9] and in data set [10] was > 1 h in each case. Moreover, the CC50 in data set [2] came out at 98600 nM. Further, the EC50 is 250 nM in data set [5], 120 nM in [6] and 640 nM in [3].

For `CS(=O)(=O)CCCNC(=O)c1cccs1`, the inhibition result in data set [1] is “inactive”. Moreover, in data set [2], the CC50 is > 150000 nM. In addition, the EC50 in data set [3] was > 30000 nM.

With `O=C(N[C@H](/C=C/S(=O)(=O)c1ccccc1)CCc1ccccc1)c1ccc([N+](=O)[O-])o1`, the inhibition in data set [1] was found to be 78.1%. In addition, the CC50 at 72 h in data set [11] came out at 5170 nM. Further, the EC50 in [5] stood at 70 nM; in data set [6], 2730 nM; in data set [3] it was 110 nM.

`O=C(NC/C=C/S(=O)(=O)c1ccccc1)c1ccc([N+](=O)[O-])s1`: the CC50 in data set [2] stood at 20400 nM. The EC50 was found to be 320 nM in data set [5], 610 nM in [6] and 6350 nM in [3].

For the compound `CNC(=O)/C=C/[C@H](CCc1ccccc1)NC(=O)c1ccc([N+](=O)[O-])s1`, the selectivity ratio came to 1500 in [7], 333 in data set [4] and 2000 in [8]. Moreover, in data set [1], the inhibition worked out at 58.4%. For the same compound, the values for the t1/2 in [9] and in data set [10] were > 1 h and 0.3248 h, respectively. Besides, the CC50 in data set [2] is 60000 nM. Besides, the EC50 in data set [5] stood at 30 nM; in data set [6] it was 40 nM; in data set [3] it was 180 nM.

As for `O=C(NC/C=C/S(=O)(=O)c1ccccc1)c1ccc([N+](=O)[O-])o1`, the selectivity ratio in data set [7] turned out to be 33.5; in [4] it was 60.6. Further, the inhibition in data set [1] is 17.7%. The t1/2 in data set [9] was > 1 h; in [10] it was 0.2165 h. The CC50 in data set [2] came out at 59400 nM. The half-maximal effective concentration (EC50) in [5] was determined as 200 nM; in data set [6], 1770 nM; in [3], 980 nM.

`CS(=O)(=O)/C=C/CNC(=O)c1ccc([N+](=O)[O-])o1` displayed an inhibition in [1] of 21.2%. Further, the t1/2 in [9] was > 1 h. Further, the CC50 in data set [2] turned out to be 21800 nM. The selectivity ratio in [4] is 49.5. Further, the EC50 in data set [5] was determined as 60 nM; in [6], 50 nM; in [3] it was 440 nM.

Consider `CNC(=O)/C=C/CNC(=O)c1ccc([N+](=O)[O-])o1`, for which, in [1], the inhibition came out at 17%. In data set [2], the CC50 is > 75000 nM. Besides, the EC50 in data set [5] is 470 nM; in [6], 220 nM; in data set [3], 1690 nM.
